Test results as given in ChEMBL document CHEMBL5678806, “NMS-P937, an orally available, specific small-molecule polo-like kinase 1 inhibitor with antitumor activity in solid and hematologic malignancies” (Mol Cancer Ther, 2012).
Active and inactive are the calls of the source. The calls are words filed in the database; no cut-off is given here.

Key:
[1] = molecular target: Protein-tyrosine kinase 6 (Homo sapiens, UniProt Q13882); assay: Inhibition of BRK (unknown origin) in presence of [gamma-33P]ATP
Sequence of Protein-tyrosine kinase 6 (Q13882 whole entry): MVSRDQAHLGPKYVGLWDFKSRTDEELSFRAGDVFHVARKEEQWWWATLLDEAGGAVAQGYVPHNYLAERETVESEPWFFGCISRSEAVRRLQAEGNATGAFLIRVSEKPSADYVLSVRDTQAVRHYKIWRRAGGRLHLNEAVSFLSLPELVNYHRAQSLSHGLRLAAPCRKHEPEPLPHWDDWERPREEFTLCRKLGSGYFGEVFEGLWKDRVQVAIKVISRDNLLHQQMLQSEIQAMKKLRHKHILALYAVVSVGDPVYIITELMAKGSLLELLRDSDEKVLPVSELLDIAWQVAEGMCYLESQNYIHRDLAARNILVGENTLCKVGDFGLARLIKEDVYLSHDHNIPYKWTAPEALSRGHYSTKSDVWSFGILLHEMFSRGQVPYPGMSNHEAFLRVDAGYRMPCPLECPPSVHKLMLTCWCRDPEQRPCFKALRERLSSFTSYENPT

[2] = molecular target: Proto-oncogene tyrosine-protein kinase ROS (Homo sapiens, UniProt P08922); assay: Inhibition of ROS (unknown origin) in presence of [gamma-33P]ATP
[3] = molecular target: Calcium/calmodulin-dependent protein kinase type II subunit delta (Homo sapiens) (UniProt Q13557); assay: Inhibition of recombinant full length human CaMKIIdelta assessed as residual activity at 0.1 uM relative to control
Sequence of Calcium/calmodulin-dependent protein kinase type II subunit delta (Homo sapiens) (Q13557 whole entry, the tested form may be a part): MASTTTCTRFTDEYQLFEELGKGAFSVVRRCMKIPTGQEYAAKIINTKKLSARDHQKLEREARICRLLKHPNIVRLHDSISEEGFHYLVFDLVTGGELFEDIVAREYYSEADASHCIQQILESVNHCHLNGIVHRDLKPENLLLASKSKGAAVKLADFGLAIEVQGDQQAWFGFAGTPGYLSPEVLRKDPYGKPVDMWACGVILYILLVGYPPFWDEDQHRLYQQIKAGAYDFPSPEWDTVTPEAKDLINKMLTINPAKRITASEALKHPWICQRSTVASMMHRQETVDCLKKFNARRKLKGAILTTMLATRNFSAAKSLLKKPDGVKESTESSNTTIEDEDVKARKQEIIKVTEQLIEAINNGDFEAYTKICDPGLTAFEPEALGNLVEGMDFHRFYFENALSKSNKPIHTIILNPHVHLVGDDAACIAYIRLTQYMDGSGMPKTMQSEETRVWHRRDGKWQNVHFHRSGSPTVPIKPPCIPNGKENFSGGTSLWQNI

[4] = molecular target: Fibroblast growth factor receptor 4 (Homo sapiens) (UniProt P22455); assay: Inhibition of N-terminal His6-tagged recombinant human FGFR4 (442 to 755 residues) expressed in baculovirus infected Sf21 cells assessed as residual activity at 0.1 uM relative to control
Sequence of Fibroblast growth factor receptor 4 (Homo sapiens) (P22455 22-802 limits assumed): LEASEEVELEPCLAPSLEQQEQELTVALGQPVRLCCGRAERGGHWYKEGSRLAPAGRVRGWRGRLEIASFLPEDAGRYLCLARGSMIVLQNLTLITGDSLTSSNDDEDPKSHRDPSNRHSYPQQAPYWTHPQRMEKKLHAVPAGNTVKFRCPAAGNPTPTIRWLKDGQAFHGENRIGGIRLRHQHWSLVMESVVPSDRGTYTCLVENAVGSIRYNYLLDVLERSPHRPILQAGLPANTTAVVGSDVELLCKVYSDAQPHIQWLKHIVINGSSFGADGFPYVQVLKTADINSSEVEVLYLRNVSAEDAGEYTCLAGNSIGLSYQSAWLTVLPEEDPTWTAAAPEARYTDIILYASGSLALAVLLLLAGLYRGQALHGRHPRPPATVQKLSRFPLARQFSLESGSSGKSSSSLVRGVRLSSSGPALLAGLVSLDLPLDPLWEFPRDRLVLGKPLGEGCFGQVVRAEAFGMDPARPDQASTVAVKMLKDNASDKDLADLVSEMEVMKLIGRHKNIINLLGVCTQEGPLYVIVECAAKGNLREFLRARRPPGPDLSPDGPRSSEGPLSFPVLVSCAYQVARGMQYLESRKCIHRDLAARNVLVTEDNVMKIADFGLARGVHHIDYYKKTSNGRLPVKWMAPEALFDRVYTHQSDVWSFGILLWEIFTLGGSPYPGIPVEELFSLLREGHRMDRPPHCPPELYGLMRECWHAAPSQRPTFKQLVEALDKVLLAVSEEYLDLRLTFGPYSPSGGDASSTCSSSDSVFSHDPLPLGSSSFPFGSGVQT

[5] = molecular target: Tyrosine-protein kinase Lyn (Mus musculus) (UniProt P25911); assay: Inhibition of N-terminal his6-tagged recombinant full-length mouse Lyn expressed in baculovirus infected Sf21 cells assessed as residual activity at 0.1 uM relative to control
Sequence of Tyrosine-protein kinase Lyn (Mus musculus) (P25911 whole entry): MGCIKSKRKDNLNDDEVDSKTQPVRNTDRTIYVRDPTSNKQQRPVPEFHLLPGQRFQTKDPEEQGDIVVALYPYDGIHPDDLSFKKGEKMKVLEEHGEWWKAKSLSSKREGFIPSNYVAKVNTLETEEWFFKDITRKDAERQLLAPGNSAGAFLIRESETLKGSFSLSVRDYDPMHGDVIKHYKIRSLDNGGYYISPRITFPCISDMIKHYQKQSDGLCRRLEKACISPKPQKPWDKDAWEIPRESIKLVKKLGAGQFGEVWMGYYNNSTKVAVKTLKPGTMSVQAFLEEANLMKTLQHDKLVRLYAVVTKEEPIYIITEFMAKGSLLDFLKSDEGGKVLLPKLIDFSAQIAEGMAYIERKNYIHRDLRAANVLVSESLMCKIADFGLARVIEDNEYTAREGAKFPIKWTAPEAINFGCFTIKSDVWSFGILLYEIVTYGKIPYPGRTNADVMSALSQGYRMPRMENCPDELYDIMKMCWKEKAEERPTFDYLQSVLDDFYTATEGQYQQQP

[6] = molecular target: Serine/threonine-protein kinase Nek3 (Homo sapiens) (UniProt P51956); assay: Inhibition of N-terminal 6His-tagged recombinant full length human NEK3 expressed in baculovirus infected Sf21 cells assessed as residual activity at 0.1 uM relative to control
Sequence of Serine/threonine-protein kinase Nek3 (Homo sapiens) (P51956 whole entry): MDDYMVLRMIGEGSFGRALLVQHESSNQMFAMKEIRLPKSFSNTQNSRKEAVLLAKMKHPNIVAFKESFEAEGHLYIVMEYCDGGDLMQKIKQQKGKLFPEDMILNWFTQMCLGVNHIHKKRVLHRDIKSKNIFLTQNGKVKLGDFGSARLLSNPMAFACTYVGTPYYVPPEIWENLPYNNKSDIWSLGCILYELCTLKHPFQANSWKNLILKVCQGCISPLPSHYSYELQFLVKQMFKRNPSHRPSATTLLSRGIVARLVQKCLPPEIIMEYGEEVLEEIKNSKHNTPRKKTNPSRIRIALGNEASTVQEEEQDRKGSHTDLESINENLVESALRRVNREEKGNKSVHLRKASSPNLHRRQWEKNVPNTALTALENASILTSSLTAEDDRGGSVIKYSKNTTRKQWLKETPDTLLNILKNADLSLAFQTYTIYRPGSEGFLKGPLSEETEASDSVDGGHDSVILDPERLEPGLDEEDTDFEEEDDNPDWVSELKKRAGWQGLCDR

[7] = molecular target: Serine/threonine-protein kinase Nek7 (Homo sapiens) (UniProt Q8TDX7); assay: Inhibition of N-terminal His6-tagged recombinant human NEK7 (2 to end residues) expressed in baculovirus infected Sf21 cells assessed as residual activity at 0.1 uM relative to control
Sequence of Serine/threonine-protein kinase Nek7 (Homo sapiens) (Q8TDX7 whole entry, looked up): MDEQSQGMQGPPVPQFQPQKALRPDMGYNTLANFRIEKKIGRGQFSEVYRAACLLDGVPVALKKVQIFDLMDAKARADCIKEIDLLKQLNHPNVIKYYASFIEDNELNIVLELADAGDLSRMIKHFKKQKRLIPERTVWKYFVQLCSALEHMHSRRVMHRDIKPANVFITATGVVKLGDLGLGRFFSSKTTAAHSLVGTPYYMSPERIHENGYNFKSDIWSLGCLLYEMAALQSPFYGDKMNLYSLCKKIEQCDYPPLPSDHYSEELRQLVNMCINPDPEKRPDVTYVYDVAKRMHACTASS

[8] = molecular target: MAP kinase-activated protein kinase 5 (Homo sapiens) (UniProt Q8IW41); assay: Inhibition of N-terminal His6-tagged recombinant human full-length PRAK expressed in baculovirus infected Sf21 cells assessed as residual activity at 0.1 uM relative to control
Sequence of MAP kinase-activated protein kinase 5 (Homo sapiens) (Q8IW41 whole entry): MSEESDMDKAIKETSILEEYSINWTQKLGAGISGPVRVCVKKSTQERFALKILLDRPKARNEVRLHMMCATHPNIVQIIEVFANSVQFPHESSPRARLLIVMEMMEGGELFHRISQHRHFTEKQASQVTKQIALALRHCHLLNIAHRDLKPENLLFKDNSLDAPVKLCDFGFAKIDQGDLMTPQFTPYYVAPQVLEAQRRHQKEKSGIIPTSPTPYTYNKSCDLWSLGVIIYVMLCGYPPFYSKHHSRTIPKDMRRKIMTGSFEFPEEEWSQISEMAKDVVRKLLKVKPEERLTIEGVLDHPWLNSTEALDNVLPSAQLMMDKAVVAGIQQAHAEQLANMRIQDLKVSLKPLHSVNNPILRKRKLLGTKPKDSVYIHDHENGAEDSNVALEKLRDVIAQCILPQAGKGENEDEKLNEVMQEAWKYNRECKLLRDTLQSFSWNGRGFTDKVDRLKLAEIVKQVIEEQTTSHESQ

[9] = molecular target: Tyrosine-protein kinase SYK (Homo sapiens, UniProt P43405); assay: Inhibition of N-terminal His6-tagged recombinant full-length human Syk expressed in baculovirus infected Sf21 cells assessed as residual activity at 0.1 uM relative to control
[10] = molecular target: Tyrosine-protein kinase BTK (Homo sapiens) (UniProt Q06187); assay: Inhibition of N-terminal His6-tagged recombinant full-length human BTK expressed in baculovirus infected Sf21 cells assessed as residual activity at 1 uM relative to control
Sequence of Tyrosine-protein kinase BTK (Homo sapiens) (Q06187 whole entry): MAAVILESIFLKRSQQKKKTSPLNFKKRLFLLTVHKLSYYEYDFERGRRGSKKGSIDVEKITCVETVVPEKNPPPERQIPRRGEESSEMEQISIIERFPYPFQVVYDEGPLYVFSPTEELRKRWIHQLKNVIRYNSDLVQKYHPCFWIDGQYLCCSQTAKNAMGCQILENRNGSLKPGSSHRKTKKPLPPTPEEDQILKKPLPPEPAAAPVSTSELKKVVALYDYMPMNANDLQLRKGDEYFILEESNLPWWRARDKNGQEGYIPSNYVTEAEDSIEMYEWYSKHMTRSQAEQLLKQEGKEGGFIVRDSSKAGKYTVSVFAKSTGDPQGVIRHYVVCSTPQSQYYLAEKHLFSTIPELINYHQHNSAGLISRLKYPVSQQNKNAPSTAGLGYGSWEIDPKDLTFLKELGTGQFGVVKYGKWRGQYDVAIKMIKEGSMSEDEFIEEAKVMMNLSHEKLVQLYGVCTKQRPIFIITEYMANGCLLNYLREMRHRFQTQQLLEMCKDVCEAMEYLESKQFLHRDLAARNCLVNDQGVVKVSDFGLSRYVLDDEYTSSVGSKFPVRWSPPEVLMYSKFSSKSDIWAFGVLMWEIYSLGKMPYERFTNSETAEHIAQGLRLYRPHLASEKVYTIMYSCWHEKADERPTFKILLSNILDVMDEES

[11] = molecular target: Calcium/calmodulin-dependent protein kinase type 1 (Homo sapiens) (UniProt Q14012); assay: Inhibition of recombinant human CaMKI assessed as residual activity at 1 uM relative to control
Sequence of Calcium/calmodulin-dependent protein kinase type 1 (Homo sapiens) (Q14012 whole entry, looked up): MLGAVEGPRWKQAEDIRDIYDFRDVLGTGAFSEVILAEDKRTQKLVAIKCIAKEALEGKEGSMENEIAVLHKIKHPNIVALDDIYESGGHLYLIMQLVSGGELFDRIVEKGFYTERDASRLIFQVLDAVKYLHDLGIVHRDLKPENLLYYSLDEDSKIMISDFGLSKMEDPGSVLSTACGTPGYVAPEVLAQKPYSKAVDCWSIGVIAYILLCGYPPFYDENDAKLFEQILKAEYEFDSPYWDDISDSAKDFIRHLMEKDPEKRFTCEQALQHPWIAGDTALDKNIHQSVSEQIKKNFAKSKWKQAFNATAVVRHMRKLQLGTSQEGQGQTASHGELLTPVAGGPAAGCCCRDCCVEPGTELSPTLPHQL

[12] = molecular target: cAMP-dependent protein kinase catalytic subunit PRKX (Homo sapiens) (UniProt P51817); assay: Inhibition of N-terminal 6His-tagged recombinant full-length human PrKX expressed in baculovirus infected Sf21 cells assessed as residual activity at 1 uM relative to control
Sequence of cAMP-dependent protein kinase catalytic subunit PRKX (Homo sapiens) (P51817 whole entry): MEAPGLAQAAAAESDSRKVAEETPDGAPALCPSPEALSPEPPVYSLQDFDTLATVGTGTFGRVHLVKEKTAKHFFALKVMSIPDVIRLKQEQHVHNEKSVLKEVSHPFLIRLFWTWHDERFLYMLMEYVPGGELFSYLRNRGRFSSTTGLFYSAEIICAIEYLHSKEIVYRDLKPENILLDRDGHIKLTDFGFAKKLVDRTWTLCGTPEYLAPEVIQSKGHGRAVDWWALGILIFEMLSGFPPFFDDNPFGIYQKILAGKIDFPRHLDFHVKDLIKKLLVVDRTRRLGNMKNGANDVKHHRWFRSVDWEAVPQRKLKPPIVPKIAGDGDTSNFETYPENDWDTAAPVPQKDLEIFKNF

SK-N-MC = assay: Antiproliferative activity against human SK-N-MC cells assessed as inhibition of cell growth incubated for 72 hrs by cell-titer glo assay; assay type: functional, cell-based
BT-20 = assay: Antiproliferative activity against human BT-20 cells assessed as inhibition of cell growth incubated for 72 hrs by cell-titer glo assay; assay type: functional, cell-based; settings: BT-20, 72 h
How it was run: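 Cells seeded 10,000–30,000/cm² (adherent) or 100,000/mL (suspension) in medium with 10% fetal calf serum; after 24 h treated in duplicate with serial dilutions for 72 h. Viable cells read by CellTiter-Glo luminescence; IC50 from sigmoidal fit; at least two independent experiments.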

Hs-578T = assay: Antiproliferative activity against human Hs-578T cells assessed as inhibition of cell growth incubated for 72 hrs by cell-titer glo assay; assay type: functional, cell-based
How it was run: (§1)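 Cells seeded at 10,000–30,000/cm² (adherent) or 100,000/mL (nonadherent) in medium with 10% fetal calf serum; after 24 h, treated in duplicate with serial dilutions for 72 h. Viable cell number read by CellTiter-Glo luminescence; IC50 from sigmoidal fit; at least two independent experiments.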

SW-620 = assay: Antiproliferative activity against human SW620 cells assessed as inhibition of cell growth incubated for 72 hrs by cell-titer glo assay; assay type: functional, cell-based; settings: SW-620, 72 h
HT-29 = assay: Antiproliferative activity against human HT-29 cells assessed as inhibition of cell growth incubated for 72 hrs by cell-titer glo assay; assay type: functional, cell-based; settings: HT-29, 72 h; how it was run: as §1
UO-31 = assay: Antiproliferative activity against human UO-31 cells assessed as inhibition of cell growth incubated for 72 hrs by cell-titer glo assay; assay type: functional, cell-based; settings: UO-31, 72 h
NCI-H526 = assay: Antiproliferative activity against human NCI-H526 cells assessed as inhibition of cell growth incubated for 72 hrs by cell-titer glo assay; assay type: functional, cell-based; settings: NCI-H526, 72 h
How it was run: (§2)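 Cells from ATCC or ECACC, kept in supplier-recommended medium with 1% penicillin-streptomycin at 37°C, 5% CO₂. Seeded at 10,000–30,000/cm² (adherent) or 100,000/mL (nonadherent) in medium with 10% fetal calf serum. Dosed after 24 h in duplicate with serial dilutions. Viable cells read by CellTiter-Glo 72 h later. IC50 from sigmoidal fit. At least two independent experiments.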

UACC-257 = assay: Antiproliferative activity against human UACC-257 cells assessed as inhibition of cell growth incubated for 72 hrs by cell-titer glo assay; assay type: functional, cell-based; settings: UACC-257, 72 h
KU812 cell line = assay: Antiproliferative activity against human KU812 cell line assessed as inhibition of cell growth incubated for 72 hrs by cell-titer glo assay; assay type: functional, cell-based; settings: KU812, 72 h; how it was run: as §1
NCI-H929 = assay: Antiproliferative activity against human NCI-H929 cells assessed as inhibition of cell growth incubated for 72 hrs by cell-titer glo assay; assay type: functional, cell-based; settings: NCI-H929, 72 h; how it was run: as §2
NHDF [13] = assay: Induction of DNA damage in human NHDF cells assessed as H2AX phosphorylation at 0.5 to 1 uM incubated for 8 hrs by Western blotting analysis; assay type: toxicity, cell-based; settings: dose 0.5-1 µM
[14] = Half-life in nu/nu mouse at 10 mg/kg, po by LC-MS analysis; assay type: ADME, organism-based; settings: in vivo
[15] = Half-life in male cynomolgus monkey at 5 mg/kg, po by LC-MS analysis; assay type: ADME, organism-based, Macaca fascicularis; settings: in vivo
[16] = AUC in male cynomolgus monkey at 5 mg/kg, po by LC-MS analysis; assay type: ADME, organism-based, Macaca fascicularis; settings: in vivo
NHDF [17] = assay: Induction of mitosis in human NHDF cells at 0.0001 to 100 uM incubated for >= 24 hrs followed by compound washout by cell titer glow assay; assay type: toxicity, cell-based; settings: dose 0.0001-100 µM
HCT-116 = assay: Antitumor activity against human HCT-116 cells xenografted in nu/nu mouse assessed as tumor growth inhibition at 60 mg/kg, po administered for 8 days relative to control; assay type: functional; settings: HCT-116, 192 h, time 8 day, read-out: TGI
[18] = Plasma concentration in nu/nu mouse xenografted with human HL-60 cells at 60 mg/kg, po administered for 10 days relative to control; assay type: ADME, organism-based; settings: time 10 day
A2780 = assay: Antitumor activity against human A2780 cells xenografted in nu/nu mouse assessed as tumor growth inhibition at 60 mg/kg, po administered for 10 days; settings: time 10.0 day

For `CN1CCN(c2ccc(OC(F)(F)F)c(Nc3ncc4c(n3)-c3c(c(C(N)=O)nn3CCO)CC4)c2)CC1` [ONVANSERTIB], the IC50 [1] was over 10 µM, the IC50 [2] was over 10 µM and the Activity [3] was 88%. It also gave an Activity [4] of 93%, an Activity [5] of 137% and an Activity [6] of 127%. It also gave an Activity [7] of 123%, an Activity [8] of 126% and an Activity [9] of 96%. For the same compound, the Activity [10] was 84%, the Activity [11] was 87% and the Activity [12] was 69%. It also gave an IC50 (SK-N-MC) of 0.073 µM, an IC50 (BT-20) of 0.093 µM and an IC50 (Hs-578T) of 0.251 µM. The IC50 (SW-620) was 0.037 µM, the IC50 (HT-29) was 0.039 µM and the IC50 (UO-31) was 1.13 µM. The IC50 (NCI-H526) was 0.031 µM, the IC50 (UACC-257) was 0.441 µM and the IC50 (KU812 cell line) was 0.02 µM. The IC50 (NCI-H929) was 0.063 µM, the Activity (NHDF [13]) was “Toxic” and the half-life [14] was 1.6 h. The half-life [15] was 4.2 h, the AUC [16] was 14.8 µM·h and the Activity (NHDF [17]) was “Toxic”. For the same compound, the inhibition in vivo at 60 mg/kg (HCT-116) was 79%, the concentration at 240 h [18] was 433 nM and the TGI (A2780) was “Active”.
